Bioassay records as filed in PubChem.
IEC-6 cytotox – cytotoxicity in IEC-6 intestinal epithelial cells, primary screen, cytotoxicity control for KLF5 inhibitor project, cell-based, luminescence | IEC-6 cytotoxicity, luminescence viability | inhibition, % at 5 µM | 290,000 tested, 0.78% active; in the data active = inhibition above about 22%;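 note: 0% = plate median of test compound wells and 100% = cytotoxic reference compound wells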
Ba/F3 V617F tox – reduced viability of JAK2V617F-dependent Ba/F3 cells, primary screen, JAK2V617F inhibitor project, cell-based, Ba/F3 EpoR-JAK2V617F, luminescence; ATP luminescence; inhibition, % at 5.6 µM; 220,000 tested, 1.1% active; AID 1446, 2008;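 active = inhibition above the campaign mean plus 3 SD over all tested compounds, cut at about 24% in these data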;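 note: cytokine-independent growth of Ba/F3 cells driven by EpoR plus mutant JAK2; 0% = DMSO-treated cells and 100% = JAK inhibitor I control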
MT stabilizer – microtubule stabilizers in HeLa cells, primary screen, imaging, high-content imaging | HeLa tubulin immunostaining HCS, 24 h; share of cells brighter than vehicle mean+2SD | % tubulin-high responders, % at 10 µM | 200,000 tested, 0.83% active | AID 2205, 2009;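 active = plate Z-score above 3 for both tubulin-high and condensed-nucleus cell shares, with cell loss under 80%, at 10 µM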;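 note: anti alpha tubulin signal scored within the nucleus-defined area of each cell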
bCat nuc transl – modulators of beta-catenin nuclear translocation, primary screen, imaging, HeLa cells, immunofluorescence, high-content. nuclear translocation activity, % at 5 µM. 190,000 tested, 0.3% active. AID 1665, 2009;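 active = nuclear translocation activity above 50% at 5 µM, with a well cell count of 50 or more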;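 note: per-cell ratio of nuclear to cytoplasmic median beta-catenin stain intensity; plate controls were DMSO negative control for no effect and GSK-3 inhibitor IX positive control for full effect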
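System: HeLa cells, endogenous beta-catenin; compound dosing: 5 µM primary single dose, 0.1% DMSO, 0.02–20 µM confirmation series; incubation: 24 h compound exposure at 37°C, 5% CO2; signal: beta-catenin immunofluorescence imaging with DAPI; evaluation: % activation, nuclear-to-cytoplasmic median beta-catenin signal ratio per cell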
KLF5 inhibitor – KLF5 expression inhibitors, primary screen, DLD-1 cells, luminescence; DLD-1 KLF5 promoter-luciferase reporter; inhibition, % at 5 µM; 290,000 tested, 0.23% active;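 active = inhibition above a per-plate limit of that plate's mean compound inhibition plus 3 SD, cut at about 60% in these data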;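 note: 0% = DMSO wells and 100% = LY294002 at 200 µM; higher means less KLF5 promoter-driven luciferase light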
BaF3 parental – parental Ba/F3 cell viability inhibition, counter-screen for JAK2V617F inhibitor project, murine pro-B, CellTiter-Glo luminescence | CellTiter-Glo ATP luminescence | inhibition, % at 5.6 µM | 220,000 tested, 1.1% active | AID 1486, 2009;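 active = inhibition above a per-campaign cutoff, the mean inhibition of all tested compounds plus 3 SD, cut at about 27% in these data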;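 note: 0% = DMSO wells and 100% = JAK Inhibitor I control wells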
* = called active by the depositor; / = not tested or not shown. The list is not random: actives were taken first. Their share in the collection is about 2.1%.

SMILES	IEC-6 cytotox	Ba/F3 V617F tox	MT stabilizer	bCat nuc transl	KLF5 inhibitor	BaF3 parental
Cc1cc(C)c2nc(Cl)c(CN(Cc3ccco3)C(=O)Nc3ccccc3C)cc2c1	8	2	21*	-1	-62	3
CCC1=Nc2cc(C(=O)NCc3ccco3)ccc2Sc2ccccc21	36*	30*	24*	55*	16	32*
CCC(=O)Nc1ccc(C2C(=O)c3ccccc3C2=O)cc1	5	/	/	/	-75	/
CCOC(=O)C1(Cc2cccc(F)c2)CCN(Cc2c(C)nn(CC)c2C)CC1	-3	-2	/	1	-20	7
CN1/C(=C\C(=O)COC(=O)c2ccc(O)c(O)c2)C(C)(C)c2ccccc21	4	52*	4	-1	-14	51*
CCOc1ccc(NC(=S)Nc2ccccc2C2CC2)cc1	-1	1	2	2	-35	81*
COc1ccc(-c2cc(C(=O)N3CCCC3)c3ccccc3n2)cc1	7	/	/	/	-45	/
O=C1NC(c2ccc(Cl)cc2)Nc2ccccc21 (centres undefined)	20	5	22*	1	-13	5
Cc1ccc(S(=O)(=O)N2CCN=C2c2ccccc2)cc1C	-2	0	3	0	-34	4
CN=c1scc(-c2cccs2)n1/N=C/c1ccc(O)c(O)c1O	-5	-2	7	0	-139	2
CN1C[C@@H]2C[C@@H](c3ccc(C#CC(C)(C)O)s3)N3CCC[C@@]23C1=O	0	-4	3	0	-21	1
CCN(CC)S(=O)(=O)c1ccc(N/N=C/c2cccnc2)nc1	2	-3	/	-1	-5	-2
CCCCCC(=O)OC(CN1CCCCC1)CN1CCCC1=O (centres undefined)	-8	-1	2	-6	-9	2
COc1ccc(OCC(=O)Nc2c(C(=O)N3CCC(N4CCCCC4)CC3)oc3ccccc23)cc1	0	/	/	/	-27	/
CC(=O)c1sc(NC(=O)c2ccc3c(c2)OCO3)nc1C	5	/	/	/	-185	/
Cc1ccccc1NC(=O)c1[nH]cnc1C(=O)NN	6	/	/	/	-32	/
COc1ccc(C(CNC(=O)c2ccc(NS(=O)(=O)c3cccc([N+](=O)[O-])c3)cc2)N2CCOCC2)cc1 (centres undefined)	-1	/	/	/	-35	/
CCN1/C(=C/c2cc[n+](C)cc2)C=Cc2cc(C)ccc21	-3	99*	7	1	-6	73*
O=C(Nc1ccc(Cl)cc1)/C(=C/c1ccc([N+](=O)[O-])cc1)c1nc2ccccc2s1	1	-2	36*	-3	4	-1
CC(C)CCNC(=O)C1CCCN(S(=O)(=O)c2ccc3c(c2)CC(C)N3C(=O)C2CC2)C1 (centres undefined)	-2	/	/	/	-2	/
CN=c1scc(-c2ccccc2F)n1/N=C(\C)c1cccnc1	3	6	3	1	-56	38*
CCOC(=O)C(C(C)=O)c1c(Br)c(O)c(O)c2c(C(=O)c3ccc(C)cc3)coc12 (centres undefined)	-4	4	9	0	-25	7
N=c1ccn(Cc2ccc(Cl)cc2Cl)cc1	3	90*	2	-4	15	71*
COc1ccc(-c2cc(C(=O)N3CCN(c4ccccn4)CC3)c3ccccc3n2)cc1	2	-2	29*	0	-31	5
O=C(NC(=S)Nc1cccc(Cl)c1N1CCOCC1)c1cccs1	5	-2	2	-3	-23	7
SMILES	IEC-6 cytotox	Ba/F3 V617F tox	MT stabilizer	bCat nuc transl	KLF5 inhibitor	BaF3 parental
C=COC(=O)CSc1nc(-c2cccs2)ccc1C#N	-10	2	9	-1	-57	2
COc1cccc(/C=N/Nc2cc(Cl)nc(C)n2)c1O	-2	5	/	0	-51	9
CCOc1ccc(NS(=O)(=O)c2cc(NC(=O)c3cccc(C)c3)ccc2Cl)cc1	-2	1	23*	12	-29	9
COc1ccc(C2CC(=O)c3cnn(-c4nc(C)cc(C)n4)c3C2)cc1 (centres undefined)	8	5	40*	9	-11	11
CCSc1nnc(NC(=O)CCNS(=O)(=O)c2ccccc2F)s1	-4	/	/	/	-27	/
N=c1ccn(Cc2ccc(Cl)cc2)cc1	-5	92*	3	2	-18	68*
O=C(CCc1ccccn1)N1CCCC(CNS(=O)(=O)c2cccs2)C1 (centres undefined)	-4	-3	3	-1	-10	0
COc1cc2c(cc1O)CC[n+]1cc3c(OC)c(OC)ccc3cc1-2	-6	21	3	/	-2	45*
O=C(CN1CCC(NC(=O)Nc2ccc(F)cc2)CC1)Nc1ccccc1[N+](=O)[O-]	-6	/	/	/	-7	/
O=C(Nc1ccc2c(c1)OCCO2)c1cc(F)c(F)cc1Cl	-2	/	/	/	-104	/
COc1ccc(/C=N/NC(=O)c2cccc(Br)c2)cc1Cn1cc(Cl)cn1	6	1	41*	/	13	5
COc1nc(N=C(N)N)nc2ccc(C)cc12	-2	55*	2	4	-4	56*
C=C(C)COc1ccc(-c2n[nH]c(C)c2-c2ccc(Br)cc2)c(O)c1	0	-2	26*	/	6	2
COc1ccc(C(=O)Nc2cnn(Cc3ccc(Cl)cc3)c2)cc1OC	2	35*	3	/	38	36*
CCn1nc(C)cc1-c1nnc(SCC(=O)Nc2ccccc2)n1CCCOC	-11	-4	/	-2	-9	1
Nc1[nH]n2c(=O)c3c(nc2c1N=Nc1ccc(Cl)cc1)CCCC3	2	-4	21*	4	-15	-2
Cc1ccccc1-c1noc(-c2ccccc2C(=O)NCC2CCCO2)n1 (centres undefined)	0	0	/	0	9	62*
COc1ccc(C(C)=O)cc1COC(=O)CNC(=O)c1cc(C)cc(C)c1	4	70*	2	-4	-12	38*
Nc1nnnn1/N=C/c1ccc(Cl)cc1	-2	/	/	/	-24	/
COc1ccc(C(=O)Nc2ccc(Cl)cc2C(=O)N2CCCC(C)C2)cc1 (centres undefined)	-5	-3	2	-4	-12	-1
O=C(CN1c2ccccc2Sc2ccccc21)NNC(=O)Nc1cccc(Cl)c1	-6	2	/	0	-6	-3
COc1ccc(C(=S)N2CCN(c3cccc(Cl)c3)CC2)c(OC)c1	54*	71*	18*	107*	40	41*
